Assay results gathered from unrelated publications.
Target: Tyrosine-protein kinase Lck (LCK, Homo sapiens, UniProt P06239)

Compound | test | conditions | remaining binding
Cc1cnc(Nc2ccc(C(=O)N3CCC(N4CCCC4)CC3)cc2)nc1-c1cc2ccccc2s1 | binding, competition with immobilised ligand | 1 µM | 2.7%
COc1ccc2cc(OCC3(C(=O)O)CN(C(=O)c4ccc(F)cc4)C3)ccc2c1 | cell-free assay, competition with immobilised ligand | 1 µM | 80%
c1cncc(-c2cccc(Nc3nccc(NC4CCCCC4)n3)c2)c1 | binding, competition with immobilised ligand | 10 µM | 6.6%
O=C(Nc1c[nH]nc1C(=O)NC1CCNCC1)c1cc(F)cc(F)c1 | binding, competition with immobilised ligand | 1 µM | 100%
CNCc1ccccc1-c1csc([C@H](C)Nc2nc(C)nc3cc(OC)c(OC)cc23)c1 | cell-free assay, competition with immobilised ligand | 1 µM | 100%
F[C@@H]1CCN(c2nccc(-c3cnn4ncccc34)n2)C1 | binding | 1 µM | 100%
CNC(=O)[C@@H]1CC[C@@H](n2c(-c3ccc4cnccc4c3)nc3ccc(C(=O)NCc4cccc(C(N)=O)c4)cc32)C1 | binding, competition with immobilised ligand | 1 µM | 94%
O=C(c1ccc(Nc2ncc(Cl)c(-c3ccc(Cl)s3)n2)cc1)N1CCC(N2CCCC2)CC1 | binding, competition with immobilised ligand | 1 µM | 32%
Nc1ncc2c(n1)-c1c([nH]c3ccc(C#CC4CC4)cc13)CCCC2 | binding, competition with immobilised ligand | 1 µM | 100%
COc1ccc2c(c1)O[C@@H](c1ccc(OC)c(OC)c1)C[C@H]2NC(=O)C1(c2ccc3c(c2)OC(F)(F)O3)CC1 | cell-free assay, competition with immobilised ligand | 1 µM | 100%
COc1ncc2cc3ccccc3nc2c1C#N | binding, competition with immobilised ligand | 5 µM | 93%
C[C@H]1CCN(c2nccc(-c3cnn4ncccc34)n2)C1 | binding | 1 µM | 98%
CC1=C(C#N)[C@@H](c2ccc3[nH]nc(C)c3c2)C(C#N)=C(c2ccc(Cl)cc2)N1 | cell-free assay, competition with immobilised ligand | 1 µM | 100%
COc1ccnn2ncc(-c3ccnc(N(C)C)n3)c12 | binding | 1 µM | 94%
CCCOc1ccc([C@H]2[C@H](C(=O)O)[C@@H](c3ccc4c(c3)OCO4)CN2CC(=O)Nc2c(CC)cccc2CC)cc1 | cell-free assay, competition with immobilised ligand | 1 µM | 100%
O=C(c1ccc(Nc2nccc(-c3cc4ccccc4s3)n2)cc1)N1CCC(N2CCCC2)CC1 | binding, competition with immobilised ligand | 1 µM | 34%
